{"data": "Measured values collected from several papers", "PIM3": "Serine/threonine-protein kinase pim-3 (PIM3, Homo sapiens, UniProt Q86V86)", "note": "Compare with care: the assays were run in different laboratories."}
{"SMILES": "CCOC(=O)c1ccc(OC(=O)CCCCCNC(=N)N)cc1", "target": "Ubiquitin carboxyl-terminal hydrolase isozyme L3 (UCHL3, Homo sapiens, UniProt P15374)", "assay": "enzyme activity, inhibitor", "setting": "10 µM", "endpoint": "inhibition", "result": "4%"}
{"SMILES": "O=C(Nc1cccnn1)N1CCN([C@@H]2CCOc3cc(C(F)(F)F)ccc32)CC1", "target": "5-hydroxytryptamine receptor 1B (Htr1b, Rattus norvegicus, UniProt P28564)", "assay": "cell-free assay", "setting": "20 µM", "endpoint": "inhibition", "result": "9%"}
{"SMILES": "Cc1nn(C)cc1-c1nc2c(N3CCN(Cc4ccc(Cl)cc4)CC3)c(Cl)cnc2[nH]1", "target": "PIM3", "assay": "binding, competition with immobilised ligand", "setting": "1 µM", "endpoint": "remaining binding", "result": "100%"}
{"SMILES": "C=CC(=O)N1CCC[C@@H](n2nc(-c3ccc(Oc4ccccc4)cc3)c3c(N)ncnc32)C1", "target": "Dual specificity tyrosine-phosphorylation-regulated kinase 1B (DYRK1B, Homo sapiens, UniProt Q9Y463)", "assay": "cell-free assay", "setting": "1 µM", "endpoint": "remaining signal", "result": "136%"}
{"SMILES": "COc1ncccc1-c1cnn2ccc(N3CCN(C(=O)OC(C)C)CC3)nc12", "target": "Dual specificity testis-specific protein kinase 1 (TESK1, Homo sapiens, UniProt Q15569)", "assay": "binding, competition with immobilised ligand", "setting": "1 µM", "endpoint": "remaining binding", "result": "93%"}
{"SMILES": "Nc1ncc(-c2nc(N3CCOCC3)nc(N3CCOCC3)n2)c(C(F)F)n1", "target": "PIM3", "assay": "binding, competition with immobilised ligand", "setting": "10 µM", "endpoint": "remaining binding", "result": "89%"}
{"SMILES": "CCN(CC)CCCC[C@H](NC(=O)[C@H](CC(C)C)NC(=O)[C@H](C)NC(=O)[C@H](Cc1ccccc1)NC(=O)c1ccc(C(C)(C)C)cc1)C(=O)N[C@@H](CO)C(=O)OC", "target": "Bromodomain testis-specific protein, BD1 (BRDT, Homo sapiens, UniProt Q58F21)", "assay": "thermal stability, DSF", "setting": "25 µM", "endpoint": "ΔTm", "result": "-0.19 °C"}
{"SMILES": "N#Cc1ccc(NCCNCC(=O)N2N=CCC2C#N)nc1 (centres unmarked)", "target": "Dipeptidyl peptidase 2 (Homo sapiens, UniProt Q9UHL4)", "assay": "enzyme activity, inhibitor", "setting": "10 µM", "endpoint": "inhibition", "result": "30%"}
